Reference: ChEMBL document CHEMBL3779798, “Novel seleno- and thio-urea derivatives with potent in vitro activities against several cancer cell lines” (Eur J Med Chem, 2016)

How the values were obtained:
Type in all cases: functional, cell-based
[1] = Anticancer activity against human PANC1 cells assessed as inhibition of cell growth after 48 hrs by MTT assay; conditions: PANC-1, 48 h
How it was run: (§1)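 MTT assay at 3,000 cells/well. Cells treated with DMSO or seven concentrations from 0.5 to 50 µM for 24, 48 or 72 h. MTT added 3 h before the end point; formazan dissolved in DMSO and read at 570 and 630 nm. IC50 is the concentration giving 50% growth inhibition. Media: PANC-1, BxPC3 and 1205Lu in DMEM; DU145 and A549 in RPMI 1640; HT29, HCT116 and RKO in McCoy's 5A, all with 10% FBS and pen/strep, at 37 °C and 5% CO2.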

[2] = tested on: RKO; test: Anticancer activity against human RKO cells assessed as inhibition of cell growth after 48 hrs by MTT assay; how it was run: as §1
[3] = Anticancer activity against human HCT116 cells assessed as inhibition of cell growth after 72 hrs by MTT assay; conditions: HCT-116, 72 h; how it was run: as §1
[4] = Anticancer activity against human PANC1 cells assessed as inhibition of cell growth after 72 hrs by MTT assay; conditions: PANC-1, 72 h; how it was run: as §1
[5] = tested on: HT-29; test: Anticancer activity against human HT-29 cells assessed as inhibition of cell growth after 72 hrs by MTT assay; conditions: HT-29, 72 h; how it was run: as §1
[6] = Anticancer activity against human 1205 Lu cells assessed as inhibition of cell growth after 48 hrs by MTT assay; how it was run: as §1
[7] = tested on: RKO; test: Anticancer activity against human RKO cells assessed as inhibition of cell growth after 72 hrs by MTT assay; how it was run: as §1
[8] = Anticancer activity against human DU145 cells assessed as inhibition of cell growth after 48 hrs by MTT assay; conditions: DU-145, 48 h; how it was run: as §1
[9] = Anticancer activity against human HCT116 cells assessed as inhibition of cell growth after 24 hrs by MTT assay; conditions: HCT-116, 24 h; how it was run: as §1
[10] = Anticancer activity against human HCT116 cells assessed as inhibition of cell growth after 48 hrs by MTT assay; conditions: HCT-116, 48 h; how it was run: as §1
[11] = tested on: A549; test: Anticancer activity against human A549 cells assessed as inhibition of cell growth after 24 hrs by MTT assay; conditions: A549, 24 h; how it was run: as §1
[12] = Anticancer activity against human BxPC3 cells assessed as inhibition of cell growth after 24 hrs by MTT assay; conditions: BXPC-3, 24 h; how it was run: as §1
[13] = tested on: HT-29; test: Anticancer activity against human HT-29 cells assessed as inhibition of cell growth after 24 hrs by MTT assay; conditions: HT-29, 24 h; how it was run: as §1
[14] = tested on: RKO; test: Anticancer activity against human RKO cells assessed as inhibition of cell growth after 24 hrs by MTT assay; how it was run: as §1
[15] = Anticancer activity against human BxPC3 cells assessed as inhibition of cell growth after 48 hrs by MTT assay; conditions: BXPC-3, 48 h; how it was run: as §1
[16] = tested on: A549; test: Anticancer activity against human A549 cells assessed as inhibition of cell growth after 72 hrs by MTT assay; conditions: A549, 72 h; how it was run: as §1
[17] = Anticancer activity against human DU145 cells assessed as inhibition of cell growth after 72 hrs by MTT assay; conditions: DU-145, 72 h; how it was run: as §1
[18] = Anticancer activity against human BxPC3 cells assessed as inhibition of cell growth after 72 hrs by MTT assay; conditions: BXPC-3, 72 h; how it was run: as §1
[19] = Anticancer activity against human 1205 Lu cells assessed as inhibition of cell growth after 72 hrs by MTT assay; how it was run: as §1
[20] = Anticancer activity against human DU145 cells assessed as inhibition of cell growth after 24 hrs by MTT assay; conditions: DU-145, 24 h; how it was run: as §1
[21] = tested on: A549; test: Anticancer activity against human A549 cells assessed as inhibition of cell growth after 48 hrs by MTT assay; conditions: A549, 48 h; how it was run: as §1
[22] = tested on: HT-29; test: Anticancer activity against human HT-29 cells assessed as inhibition of cell growth after 48 hrs by MTT assay; conditions: HT-29, 48 h; how it was run: as §1
[23] = Anticancer activity against human PANC1 cells assessed as inhibition of cell growth after 24 hrs by MTT assay; conditions: PANC-1, 24 h; how it was run: as §1
[24] = Anticancer activity against human 1205 Lu cells assessed as inhibition of cell growth after 24 hrs by MTT assay; how it was run: as §1

Q: Which IC50 [1] does the source give for `N=C(N)SCc1ccc2c(c1)C(=O)c1ccccc1C2=O` here?
A: Its IC50 is 7.4 µM.

Q: What about the IC50 [2] of the same molecule?
A: Its IC50 is 20.4 µM.

Q: And the IC50 [3]?
A: Its IC50 is 10.3 µM.

Q: What about the IC50 [4] of the same molecule?
A: Its IC50 is 6.8 µM.

Q: And the IC50 [5]?
A: The IC50 was 7.4 µM.

Q: And the IC50 [6]?
A: The IC50 was 8.5 µM.

Q: And the IC50 [7]?
A: The IC50 was 21 µM.

Q: And the IC50 [8]?
A: The IC50 was 22.9 µM.

Q: What about the IC50 [9] of the same molecule?
A: Its IC50 is 20.2 µM.

Q: What about the IC50 [10] of the same molecule?
A: Its IC50 is 10.7 µM.

Q: And the IC50 [11]?
A: Its IC50 is 9.7 µM.

Q: And the IC50 [12]?
A: Its IC50 is 4.1 µM.

Q: And the IC50 [13]?
A: Its IC50 is 17 µM.

Q: What about the IC50 [14] of the same molecule?
A: Its IC50 is 28.9 µM.

Q: And the IC50 [15]?
A: The IC50 was 9 µM.

Q: And the IC50 [16]?
A: The IC50 was 7.6 µM.

Q: What about the IC50 [17] of the same molecule?
A: Its IC50 is 31.2 µM.

Q: And the IC50 [18]?
A: Its IC50 is 7.9 µM.

Q: What about the IC50 [19] of the same molecule?
A: Its IC50 is 6.3 µM.

Q: And the IC50 [20]?
A: The IC50 was 29.8 µM.

Q: And the IC50 [21]?
A: Its IC50 is 8.7 µM.

Q: What about the IC50 [22] of the same molecule?
A: Its IC50 is 8.1 µM.

Q: What about the IC50 [23] of the same molecule?
A: Its IC50 is 7.6 µM.

Q: And the IC50 [24]?
A: The IC50 was 9.4 µM.

Q: For `O=c1[nH]cc(F)c(=O)[nH]1` [FLUOROURACIL], which IC50 [2] is on record?
A: The IC50 was 41.1 µM.

Q: And the IC50 [3]?
A: Its IC50 is 27.8 µM.

Q: What about the IC50 [5] of the same molecule?
A: The IC50 was 6.3 µM.

Q: And the IC50 [7]?
A: The IC50 was 6.8 µM.

Q: What about the IC50 [9] of the same molecule?
A: The IC50 was greater than 50 µM.

Q: What about the IC50 [10] of the same molecule?
A: Its IC50 is greater than 50 µM.

Q: What about the IC50 [13] of the same molecule?
A: The IC50 was greater than 50 µM.

Q: What about the IC50 [14] of the same molecule?
A: The IC50 was greater than 50 µM.

Q: And the IC50 [22]?
A: The IC50 was 25 µM.

Q: Which results are given for `N=C(N)SCc1cc2c(cc1Br)OCO2`?
A: IC50 [1]: 40.5 µM; IC50 [3]: 22.1 µM; IC50 [4]: 34.3 µM; IC50 [6]: > 50 µM; IC50 [8]: > 50 µM; IC50 [9]: > 50 µM; IC50 [10]: 34.8 µM; IC50 [11]: > 50 µM; IC50 [12]: > 50 µM; IC50 [15]: > 50 µM; IC50 [16]: > 50 µM; IC50 [17]: > 50 µM; IC50 [18]: 44.3 µM; IC50 [19]: > 50 µM; IC50 [20]: > 50 µM; IC50 [21]: > 50 µM; IC50 [23]: > 50 µM; IC50 [24]: > 50 µM
